Consider eleven compounds from ChEMBL document CHEMBL2440010, “Click chemistry based synthesis of dopamine D4 selective receptor ligands for the selection of potential PET tracers” (Bioorg Med Chem Lett, 2013).

Molecules are shown by their SMILES. The source made the active and inactive calls. The rule behind the calls is not given here.

Test [1] can be described thus: Displacement of [3H]ketanserin from 5-HT2 in pig cerebral cortex. Type of test: tissue-based, Sus scrofa.
Test [2] addresses T1, D(2) dopamine receptor (Homo sapiens, UniProt P14416). Kind of test: Displacement of [3H]spiperone from human D2long receptor expressed in CHO cells. Type of test: cell-based. In a few lines:
(§1)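 Competition binding against [3H]spiperone on cloned human receptors (D2long, D2short, D3, D4.4) stably expressed in CHO cells. Ki values were taken from two to four independent experiments, each run in triplicate.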

Test [3] deals with T2, D(4) dopamine receptor (Homo sapiens) (UniProt P21917).
T2 sequence (whole entry): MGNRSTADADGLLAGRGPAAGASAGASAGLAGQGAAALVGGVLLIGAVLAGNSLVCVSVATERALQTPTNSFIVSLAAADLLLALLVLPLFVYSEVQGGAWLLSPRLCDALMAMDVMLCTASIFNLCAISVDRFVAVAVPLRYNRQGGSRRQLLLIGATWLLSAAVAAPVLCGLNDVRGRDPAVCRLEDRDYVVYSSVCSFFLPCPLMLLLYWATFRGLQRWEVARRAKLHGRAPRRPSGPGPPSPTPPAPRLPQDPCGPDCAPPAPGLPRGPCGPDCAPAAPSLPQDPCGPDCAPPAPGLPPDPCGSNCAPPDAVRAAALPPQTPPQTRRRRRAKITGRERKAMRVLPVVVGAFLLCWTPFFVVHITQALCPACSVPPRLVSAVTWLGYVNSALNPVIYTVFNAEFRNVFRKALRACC
Kind of test: Partial agonist activity at human D4.4 receptor expressed in CHO10001 cells assessed as [3H]thymidine incorporation preincubated at 63 nM for 20 hrs before [3H]thymidine addition by mitogenesis assay. Type of test: cell-based. Background: Dividing cells build labelled thymidine or BrdU into new DNA.

The target in test [4] is T1, D(2) dopamine receptor. As to the kind of experiment: Displacement of [3H]spiperone from human D2short receptor expressed in CHO cells. Type of test: cell-based. In a few lines: as §1
(In a radioligand displacement assay an active substance lowers the binding of a labelled ligand.)

Test [5] in a line: Displacement of [3H]WAY100635 from 5-HT1A in pig cerebral cortex. Type of test: tissue-based, Sus scrofa. The method in brief: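 Porcine cortical membranes were used with selective radioligands: [3H]WAY100635 for 5-HT1A, [3H]ketanserin for 5-HT2 and [3H]prazosin for α1. Ki values were taken from two to four independent experiments, each run in triplicate.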
For a further test, the target named is T3, D(4) dopamine receptor (Homo sapiens, UniProt P21917).
T3 sequence (P21917 whole entry): T2 sequence (whole entry)
As to the kind of experiment: Displacement of [3H]spiperone from human D4.4 receptor expressed in CHO cells. Type of test: cell-based. The method in brief:
as §1

The next test deals with D(3) dopamine receptor (Homo sapiens, UniProt P35462). As to the kind of experiment: Displacement of [3H]spiperone from human D3 receptor expressed in CHO cells. Type of test: cell-based. In a few lines:
as §1

The target of the next test is D(1A) dopamine receptor (Sus scrofa, UniProt P50130). As to the kind of experiment: Displacement of [3H]SCH23390 from D1 receptor in pig striatal membrane. Type of test: cell membranes, Striatum. The method in brief: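 D1 binding on porcine striatal membrane preparations, displacing the D1-selective antagonist [3H]SCH23390. Ki values were taken from two to four independent experiments, each run in triplicate.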

Test [6] deals with T2, D(4) dopamine receptor (Homo sapiens). Kind of test: Antagonist activity at human D4.4 receptor expressed in CHO10001 cells assessed as [3H]thymidine incorporation preincubated at 63 nM for 20 hrs before [3H]thymidine addition by mitogenesis assay. Type of test: cell-based.

T1 sequence (P14416 whole entry): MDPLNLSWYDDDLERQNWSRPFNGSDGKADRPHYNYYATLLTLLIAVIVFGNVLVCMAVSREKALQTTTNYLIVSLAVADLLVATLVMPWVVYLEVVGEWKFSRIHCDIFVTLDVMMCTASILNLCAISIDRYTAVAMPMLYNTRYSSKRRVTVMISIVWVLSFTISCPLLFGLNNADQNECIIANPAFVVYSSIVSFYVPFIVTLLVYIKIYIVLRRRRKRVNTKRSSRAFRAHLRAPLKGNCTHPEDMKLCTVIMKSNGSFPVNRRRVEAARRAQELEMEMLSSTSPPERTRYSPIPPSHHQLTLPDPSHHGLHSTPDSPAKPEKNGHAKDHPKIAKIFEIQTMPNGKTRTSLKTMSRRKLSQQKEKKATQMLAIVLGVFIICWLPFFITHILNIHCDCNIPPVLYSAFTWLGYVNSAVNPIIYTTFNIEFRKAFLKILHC
D(1A) dopamine receptor, sequence (P50130 whole entry): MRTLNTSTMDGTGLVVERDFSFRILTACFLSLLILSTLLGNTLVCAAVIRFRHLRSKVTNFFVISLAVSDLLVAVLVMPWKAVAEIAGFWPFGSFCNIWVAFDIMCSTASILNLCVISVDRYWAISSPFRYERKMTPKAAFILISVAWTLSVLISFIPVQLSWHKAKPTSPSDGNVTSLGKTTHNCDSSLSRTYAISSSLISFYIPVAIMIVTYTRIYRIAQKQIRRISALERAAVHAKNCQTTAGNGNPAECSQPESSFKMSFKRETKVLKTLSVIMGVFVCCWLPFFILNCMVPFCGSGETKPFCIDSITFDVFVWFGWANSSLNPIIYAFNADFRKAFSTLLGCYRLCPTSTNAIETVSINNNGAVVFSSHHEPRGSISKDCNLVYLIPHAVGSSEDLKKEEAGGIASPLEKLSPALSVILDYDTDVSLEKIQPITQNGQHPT
D(3) dopamine receptor, sequence (P35462 whole entry): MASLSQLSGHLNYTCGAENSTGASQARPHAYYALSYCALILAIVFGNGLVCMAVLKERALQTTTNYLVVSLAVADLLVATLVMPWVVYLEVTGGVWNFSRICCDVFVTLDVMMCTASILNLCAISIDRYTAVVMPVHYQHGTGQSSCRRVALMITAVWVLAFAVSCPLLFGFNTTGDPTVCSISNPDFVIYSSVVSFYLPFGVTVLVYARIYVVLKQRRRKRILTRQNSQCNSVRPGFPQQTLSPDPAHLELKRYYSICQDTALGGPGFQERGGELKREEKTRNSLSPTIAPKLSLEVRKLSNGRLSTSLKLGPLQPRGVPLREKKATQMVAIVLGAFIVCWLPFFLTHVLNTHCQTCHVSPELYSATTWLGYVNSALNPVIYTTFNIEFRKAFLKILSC

Consider `COc1ccccc1N1CCN(Cc2cn(-c3ccc(OCCF)cc3)nn2)CC1`, for which the inhibition constant (Ki) was 10000 nM in [1]; 1600 nM at D(2) dopamine receptor [2]; 18000 nM at D(2) dopamine receptor [4]; 420 nM in test [5]; 14 nM on D(4) dopamine receptor; 17000 nM at D(3) dopamine receptor. The compound further came in with a Ki on D(1A) dopamine receptor of 45000 nM. The Activity in test [3] was 27%.

Regarding `COc1ccccc1N1CCN(Cc2cn(-c3ccc(OCCCOCCF)cc3)nn2)CC1`, the inhibition constant (Ki) in [1] worked out at 9000 nM; on D(2) dopamine receptor [2], 440 nM; on D(2) dopamine receptor [4] it was 770 nM; in test [5], 480 nM; on D(4) dopamine receptor, 16 nM; at D(3) dopamine receptor, 2900 nM. At D(1A) dopamine receptor, this compound showed a Ki of 3600 nM.

`COc1ccccc1N1CCN(Cc2cn([C@@H]3O[C@H](CF)[C@@H](O)[C@H](O)[C@H]3O)nn2)CC1`: the Ki stood at 24000 nM on D(2) dopamine receptor [2]; 51000 nM on D(2) dopamine receptor [4]; 18000 nM in test [5]; 340 nM at D(4) dopamine receptor; 77000 nM on D(1A) dopamine receptor.

In the case of `COc1ccccc1N1CCN(Cc2cn(-c3ccc(OCCOCCOCCF)cc3)nn2)CC1`, the Ki in [1] was 8200 nM; on D(2) dopamine receptor [2] it was 2700 nM; on D(2) dopamine receptor [4] it was 2900 nM; in [5], 560 nM; at D(4) dopamine receptor it was 100 nM; at D(3) dopamine receptor, 200 nM. At D(1A) dopamine receptor, this compound showed a Ki of 43000 nM.

In the case of `COc1ccccc1N1CCN(Cc2cn(CCCCCCF)nn2)CC1`, the Ki is 6400 nM in test [1]; 460 nM at D(2) dopamine receptor [2]; 560 nM at D(2) dopamine receptor [4]; 54 nM in test [5]; 20 nM on D(4) dopamine receptor; 800 nM at D(3) dopamine receptor. The compound also yielded a Ki at D(1A) dopamine receptor of 26000 nM.

On to `COc1ccccc1N1CCN(Cc2cn(CCOCCOCCOCCF)nn2)CC1`, for which the Ki in test [1] came to 18000 nM; at D(2) dopamine receptor [2], 8300 nM; at D(2) dopamine receptor [4], 4700 nM; in test [5] it was 770 nM; on D(4) dopamine receptor, 680 nM; on D(3) dopamine receptor it was 7600 nM. The compound also displayed a Ki on D(1A) dopamine receptor of 60000 nM.

`COc1ccccc1N1CCN(Cc2cn(-c3ccc(OCCCF)cc3)nn2)CC1`: the Ki on D(2) dopamine receptor [2] was 340 nM; at D(2) dopamine receptor [4], 520 nM; in [5], 420 nM; on D(4) dopamine receptor it was 5.1 nM; on D(3) dopamine receptor, 2800 nM; at D(1A) dopamine receptor it was 38000 nM. Besides, the outcome in test [6] was Active.

With `COc1ccccc1N1CCN(Cc2cn(-c3ccc(OCCCOC4O[C@H](CO)[C@@H](O)[C@H](O)[C@H]4F)cc3)nn2)CC1` (stereo not given in full), the inhibition constant (Ki) in test [1] came to 7800 nM; at D(2) dopamine receptor [2], 4100 nM; on D(2) dopamine receptor [4], 1500 nM; in [5], 650 nM; at D(4) dopamine receptor, 32 nM; at D(3) dopamine receptor, 5700 nM. At D(1A) dopamine receptor, this compound came in with a Ki of 16000 nM.

`COc1ccccc1N1CCN(Cc2cn(CCOCCOCCF)nn2)CC1`: the Ki in test [1] turned out to be 23000 nM; at D(2) dopamine receptor [2], 7700 nM; on D(2) dopamine receptor [4], 3400 nM; in [5] it was 870 nM; at D(4) dopamine receptor it was 150 nM; on D(3) dopamine receptor, 5100 nM. At D(1A) dopamine receptor, this compound gave a Ki of 30000 nM.

`COc1ccccc1N1CCN(Cc2cn([C@@H]3O[C@H](CO)[C@@H](O)[C@H](O)[C@H]3F)nn2)CC1`: the Ki is 38000 nM in [1]; 23000 nM at D(2) dopamine receptor [2]; 42000 nM at D(2) dopamine receptor [4]; 12000 nM in test [5]; 500 nM at D(4) dopamine receptor; 17000 nM on D(3) dopamine receptor. The compound further had a Ki on D(1A) dopamine receptor of 54000 nM.

As to `COc1ccccc1N1CCN(Cc2cn(CCOCCF)nn2)CC1`, the Ki in test [1] is 27000 nM; at D(2) dopamine receptor [2], 1600 nM; at D(2) dopamine receptor [4], 750 nM; in [5] it was 240 nM; at D(4) dopamine receptor, 23 nM; at D(3) dopamine receptor, 1700 nM.

One may read the Ki as the equilibrium dissociation constant of an inhibitor or competing ligand from its target. The low end stands for higher affinity, the high end for lower affinity.
